Test [1] concerns Fusarium oxysporum. Nature of the test: Antifungal activity against Fusarium oxysporum 1 at 60 ug/disc after 24 hrs by disc diffusion method. Conditions: for zone of inhibition at 60 µg/disc: read-out: IZ. Type of test: functional. An outline of the steps:
(§1)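 Yeast suspensions (C. albicans strains 1, 2) and mycelial suspensions (F. oxysporum strains 1, 2; Mucor sp.) spread on YPG (0.3% yeast extract, 0.5% peptone, 1% glucose) or PDA agar. Compound applied on filter-paper discs at the stated amount; 28 °C, 24 h. Read-out is inhibition zone diameter. Controls: 50% v/v DMSO vehicle, cycloheximide, amphotericin B.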

Test [2] concerns Candida albicans. Nature of the test: Antifungal activity against Candida albicans 2 at 60 ug/disc after 24 hrs by disc diffusion method. Type of test: functional. Conditions: read-out: IZ. The gist of the method: as §1
The test system of test [3] is Mucor. Nature of the test: Antifungal activity against Mucor at 100 ug/disc after 24 hrs by disc diffusion method. Type of test: functional. The gist of the method:
as §1

In test [4] the test system is Benjaminiella poitrasii. Nature of the test: Inhibition of Benjaminiella poitrasii chitin synthase at 4 ug/mL. The gist of the method:
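Chitin synthase from Benjaminiella poitrasii measured with and without compound at 4 µg/ml, using a non-radioactive chitin synthase assay. Nikkomycin Z used as reference.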

Test [5] has as its system Candida albicans. Briefly: Antifungal activity against Candida albicans 1 after 24 hrs by disc diffusion method. Format: functional. An outline of the steps: (§2)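 Disc diffusion on Candida albicans strains 1 and 2 (yeast suspension), Fusarium oxysporum strains 1 and 2 and Mucor sp. (mycelial suspension), spread on YPG or PDA agar. Compound at graded amounts per filter-paper disc, 28 °C for 24 h. MIC taken as the lowest amount giving a 2 mm inhibition zone. Controls: 50% v/v DMSO vehicle, cycloheximide, amphotericin B.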

Test [6] deals with Mucor. Briefly: Antifungal activity against Mucor at 40 ug/disc after 24 hrs by disc diffusion method. Format: functional. The gist of the method: as §1
The subject of test [7] is Fusarium oxysporum. Nature of the test: Antifungal activity against Fusarium oxysporum 1 at 100 ug/disc after 24 hrs by disc diffusion method. Format: functional. Conditions: read-out: IZ. An outline of the steps: as §1
In test [8] the test system is Fusarium oxysporum. Briefly: Antifungal activity against Fusarium oxysporum 2 at 60 ug/disc after 24 hrs by disc diffusion method. Type of test: functional. Conditions: for zone of inhibition at 60 µg/disc: read-out: IZ. An outline of the steps: as §1
The subject of test [9] is Mucor. Nature of the test: Antifungal activity against Mucor at 60 ug/disc after 24 hrs by disc diffusion method. Type of test: functional. The gist of the method: as §1
For test [10], the system named is Candida albicans. Nature of the test: Antifungal activity against Candida albicans 1 at 40 ug/disc after 24 hrs by disc diffusion method. Type of test: functional. The gist of the method:
as §1

For test [11], the system named is Fusarium oxysporum. Nature of the test: Antifungal activity against Fusarium oxysporum 1 at 40 ug/disc after 24 hrs by disc diffusion method. Type of test: functional. An outline of the steps: as §1
The subject of test [12] is Candida albicans. Nature of the test: Antifungal activity against Candida albicans 1 at 60 ug/disc after 24 hrs by disc diffusion method. Format: functional. Conditions: read-out: IZ. The gist of the method:
as §1

Test [13] relates to Fusarium oxysporum. Briefly: Antifungal activity against Fusarium oxysporum 2 after 24 hrs by disc diffusion method. Format: functional. The gist of the method: as §2
Test [14] concerns Candida albicans. Briefly: Antifungal activity against Candida albicans 2 at 40 ug/disc after 24 hrs by disc diffusion method. Format: functional. An outline of the steps: as §1
Test [15] deals with Fusarium oxysporum. Briefly: Antifungal activity against Fusarium oxysporum 1 after 24 hrs by disc diffusion method. Type of test: functional. An outline of the steps:
as §2

Test [16] concerns Fusarium oxysporum. Nature of the test: Antifungal activity against Fusarium oxysporum 2 at 40 ug/disc after 24 hrs by disc diffusion method. Format: functional. Conditions: for zone of inhibition at 40 µg/disc: read-out: IZ. The gist of the method: as §1
The test system of test [17] is Benjaminiella poitrasii. Nature of the test: Inhibition of yeast hypha transition at 20 ug/mL after 4 hrs.
Test [18] relates to Candida albicans. Nature of the test: Antifungal activity against Candida albicans 1 at 100 ug/disc after 24 hrs by disc diffusion method. Format: functional. Conditions: read-out: IZ. The gist of the method: as §1
In test [19] the test system is Candida albicans. Briefly: Antifungal activity against Candida albicans 2 after 24 hrs by disc diffusion method. Format: functional. An outline of the steps: as §2
In test [20] the test system is Candida albicans. Nature of the test: Antifungal activity against Candida albicans 2 at 100 ug/disc after 24 hrs by disc diffusion method. Type of test: functional. Conditions: read-out: IZ. The gist of the method: as §1
Test [21] relates to Fusarium oxysporum. Nature of the test: Antifungal activity against Fusarium oxysporum 2 at 100 ug/disc after 24 hrs by disc diffusion method. Format: functional. Conditions: read-out: IZ. An outline of the steps:
as §1

Activity calls are given as the source filed them. The rule behind the calls is not given here.

On to `COc1ccc(-c2c(C#N)c(N)nc3c2C(=O)CCC3)cc1`, for which the result in test [1], in test [3], in test [6], in test [8], in test [9] and in test [10] was inactive. The outcome in test [11] and in test [14] was inactive. For the same compound, the zone of inhibition at 60 µg/disc in test [2] and in test [12] was 3 mm in each case. The compound also came in with an inhibition in test [4] of 81%. Moreover, the MIC in [5] came out at 60 µg/disc; in [13] it was 100 µg/disc; in [15], 100 µg/disc; in test [19], 60 µg/disc. The zone of inhibition at 100 µg/disc was 6 mm in [7], 4 mm in test [18], 4 mm in [20] and 6 mm in test [21]. For the same compound, the zone of inhibition at 40 µg/disc in [16] was 3 mm. The inhibition at 20 µg/mL in test [17] came to 95%.
`N#Cc1c(N)nc2c(c1-c1ccc([N+](=O)[O-])cc1)C(=O)CCC2`: the zone of inhibition at 60 µg/disc in test [1] worked out at 2 mm; in test [2], 3 mm; in [8] it was 2 mm; in test [12] it was 3 mm. Moreover, the result in test [3], in test [6], in test [9], in test [10], in [11] and in test [14] was inactive. Further, the outcome in test [16] was inactive. In addition, the inhibition in test [4] worked out at 61%. Moreover, the MIC in [5], in test [13], in [15] and in test [19] was 60 µg/disc each time. For the same compound, the zone of inhibition at 100 µg/disc in [7] was 3 mm; in test [18], 5 mm; in test [20], 5 mm; in test [21] it was 3 mm. In test [17], this compound gave an inhibition at 20 µg/mL of 95%.
As for `N#Cc1c(N)nc2c(c1-c1ccccc1)C(=O)CCC2`, the zone of inhibition at 60 µg/disc in [1] was found to be 3 mm; in test [2] it was 2 mm; in test [8], 3 mm; in test [12], 2 mm. Moreover, the outcome in [3], in test [6], in test [9], in test [10], in [11] and in test [14] was inactive. Moreover, in [4], the inhibition stood at 66%. Moreover, the MIC in [5], in [13], in test [15] and in [19] was 60 µg/disc each time. Further, the zone of inhibition at 100 µg/disc in test [7], in test [18], in test [20] and in [21] was 6 mm each time. The zone of inhibition at 40 µg/disc in [16] stood at 3 mm. In addition, 20 µg/mL produced 90% inhibition in [17].
For `C[C@@H]1C[C@@H]([C@H](O)CC2CC(=O)NC(=O)C2)C(=O)[C@@H](C)C1` [CYCLOHEXIMIDE], the zone of inhibition at 60 µg/disc is 5 mm in test [1], 4 mm in [2], 5 mm in [8] and 4 mm in [12]. The outcome in test [3], in test [6] and in [9] was inactive. In addition, the MIC worked out at 40 µg/disc in [5], 20 µg/disc in test [13], 20 µg/disc in test [15] and 40 µg/disc in test [19]. For the same compound, the zone of inhibition at 100 µg/disc in test [7], in test [18], in test [20] and in test [21] was 7 mm throughout. The zone of inhibition at 40 µg/disc in test [10] (read-out: IZ) came to 2 mm; in test [11] (read-out: IZ), 3 mm; in [14] (read-out: IZ), 2 mm; in test [16], 3 mm.

The values are drawn from ChEMBL document CHEMBL1137451, “Synthesis and evaluation of antifungal properties of a series of the novel 2-amino-5-oxo-4-phenyl-5,6,7,8-tetrahydroquinoline-3-carbonitrile and its analogues” (Bioorg Med Chem, 2007).
